# Shown are actives, neighbours in structure and some others; about 3.1% of the full set was active somewhere.
# CFTR F508del cor: correctors of CFTR F508del function in bronchial epithelial cells; CFBE cells, YFP halide quenching; stimulated with forskolin plus potentiator P3; % fluorescence drop versus neutral controls; activity (quench increase), % at 7.58 µM; 350,000 compounds, 0.36% hits;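 active = mean added fluorescence quench of at least 8% versus neutral control, with both replicates also reaching 8%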;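 also: cells transiently co-express mutant CFTR-F508del with the halide-sensitive YFP; corrector assay measuring rescue of mutant channel to the surface after 24 h compound exposure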
# rRNA inh HTS: inhibitors of bacterial rRNA selective over humanized ribosomes; E. coli WT GFP vs humanized-ribosome RFP mutants, fluorescence, 24 h; active compounds read low; DMSO median 0, no signal -100; GFP signal change (wild-type ribosome), % (no concentration beside the values); 350,000 compounds, 1.6% hits; AID 720706;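 active = significant combined selectivity score with lowered wild-type GFP, culture density cut under 30%, mutant RFP and density less affected; inactive = any of these conditions unmet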
# S100A4 inh HTS: inhibitors of human S100A4 binding to myosin IIA peptide | S100A4/TAMRA-MyoIIA peptide fluorescence polarization | inhibition, % at 10.7 µM | 360,000 compounds, 0.14% hits;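 active = mean inhibition of at least 70% across replicates, with every replicate also reaching that level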
#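 Material: S100A4 monomer (human). Medium: Calcium-containing HEPES buffer, pH 7.2. Probe or stimulus: labelled myosin peptide probe, 5 nM. Compound dosing: one concentration per compound. Timing: polarization read 5 min after assay mix addition, stable 5–60 min. Benchmarks: DMSO as neutral control, TFP as positive control.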
# ERAP1 HTS inh: blocks human ERAP1 aminopeptidase activity; recombinant ERAP1, Leu-AMC fluorescence, 60 min; AID 652197; 340,000 compounds, 0.15% hits; inhibition, % at 10.7 µM; Q9NZ08;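 active = mean replicate inhibition of at least 30%, or all replicates individually reaching that 30% level; inactive = mean below 30% and not every replicate reaching it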;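 also: 0% = neutral control wells and 100% = L-leucinethiol positive control wells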
# SIRT5 block: blocks human SIRT5 desuccinylation of peptide | Q9NXA8 | Purified SirT5, succinyl-peptide AMC, trypsin-coupled fluorescence | inhibition, % at 15 µM | 330,000 compounds, 1.1% hits; in the data active = inhibition above about 15%
# * marks the source's active call; other numbers are inactive results; x = no result shown.
SMILES,CFTR F508del cor,rRNA inh HTS,S100A4 inh HTS,ERAP1 HTS inh,SIRT5 block
Clc1ccc(C2CC(c3cccs3)n3ncnc3N2)cc1 (stereo not given),0.8,-41.0*,-0.6,-3.5,-2.1
Cc1ccccc1S(=O)(=O)N1C[C@H]2CON(C)[C@H]2C[C@H]1c1cccc(N2CCOCC2)c1,-1.6,-3.1,-5.4,-10.1,-2.5
Cc1ccc(-c2csc3ncn(CC(=O)O)c(=O)c23)cc1C,-9.3,1.8,-3.0,0.0,-4.8
CCc1nc(Nc2ccc(OC)cc2OC)c2oc3ccccc3c2n1,0.6,-0.2,0.3,32.1*,-5.3
CC(=C/c1ccccc1)/C=N/N1CCN(Cc2ccc(C)cc2)CC1,-0.3,-25.1*,-4.4,1.8,-4.0
C[C@@H]1CN([C@H](C)CO)C(=O)Cc2cc(NC(=O)Nc3cccc4ccccc34)ccc2O[C@@H]1CN(C)C(=O)Nc1cccc2ccccc12,5.9,-0.6,-6.0,-1.8,16.0*
Cc1ccsc1C(=O)NNC(=O)CCN1CCN(c2ccccc2)CC1,-0.1,9.5,17.6,1.2,18.8*
O=C(Nc1nc(-c2ccc3c(c2)OCO3)cs1)C1COc2ccccc2O1 (stereo not given),-3.7,-2.0,2.4,3.5,15.8*
O=C(NC(=S)NCCC1=CCCCC1)c1ccco1,x,-5.7,-0.6,2.5,-0.7
O=C(O)c1ccccc1NS(=O)(=O)c1cccc(-n2sc3ccccc3c2=O)c1,2.3,0.8,1.5,99.3*,0.7
CCCNC(=O)C[C@@H]1CC[C@@H]2[C@@H](COc3ccc(NC(=O)Nc4ccccc4F)cc3C(=O)N2C)O1,-3.5,-0.3,-3.3,-2.0,-12.2
O=C(NC1CC1)C1=C[C@@H](c2ccc(Br)cc2)C[C@@H](OCCCCO)O1,3.9,-18.6*,1.5,-0.2,-1.5
COc1ccc(S(=O)(=O)Nc2ccc3c(c2)C(=O)N([C@@H](C)CO)C[C@H](C)[C@H](CN(C)Cc2ccc(Cl)c(Cl)c2)OCCCC[C@@H](C)O3)cc1,8.0*,-1.0,x,x,x
COCC#Cc1ccc2c(c1)O[C@H](CN(C)C(=O)CN(C)C)[C@H](C)CN([C@H](C)CO)S2(=O)=O,-0.2,7.7,-3.6,-1.0,-2.8
CCC(C)[C@H](NC(=O)N1CCn2c1nc1ccccc12)C(=O)NCCc1ccc(OC)c(OC)c1 (stereo not given in full),-3.1,-19.6*,-0.7,-0.9,1.0
COc1ccc(OCC(=O)Nc2ccc3c(c2)CCC3)cc1,2.1,x,5.3,3.3,-0.8
COc1ccc(S(=O)(=O)N[C@@H]2CC[C@@H](CC(=O)O)O[C@H]2CO)cc1,-1.5,0.3,-7.1,0.6,-2.3
CCO[C@@H]1OC(C(=O)NCc2ccccc2)=C[C@H](c2ccccc2)[C@H]1CCCO,1.0,4.8,4.6,-1.2,-0.3
CCCSc1nnc(NC(=O)CSc2sc3c(O)cc(=O)[nH]c3c2C#N)s1,0.5,-0.4,1.4,-0.7,26.1*
Nc1nc(-c2ccccc2)c(N=Nc2ccc(Cl)cc2)s1,x,-41.7*,0.5,-1.1,-1.2
CN1C(=O)c2cc(NC(=O)c3cccc(F)c3)ccc2OC[C@H]2O[C@H](CC(=O)NC3CCC3)CC[C@@H]21,-2.0,1.5,x,x,x
Cc1ccc(/C=N/NC(=O)CSc2nc3ccccc3s2)o1,2.9,-3.8,-0.5,6.2,x
CCOC(=O)N1CCN(c2nc(-c3cccs3)nc3ccccc23)CC1,0.4,-3.7,-1.4,4.7,x
CCC(CC)CN1CCC(CN2C(=O)C(=O)NC[C@@H]2[C@@H](C)CC)CC1,-1.7,6.8,-6.3,2.3,-3.4
O=C(COc1ccccc1)Nc1ncn[nH]1,2.8,4.9,-9.1,x,29.6*
SMILES,CFTR F508del cor,rRNA inh HTS,S100A4 inh HTS,ERAP1 HTS inh,SIRT5 block
C[C@@H]1CN([C@H](C)CO)C(=O)c2cc(NS(=O)(=O)c3cn(C)cn3)ccc2O[C@H]1CN(C)S(=O)(=O)c1ccc(F)cc1,0.7,1.8,-11.3,-1.4,-0.8
COc1cc(=O)[nH]c(SC(C)C(=O)Nc2cccc3ccccc23)n1 (stereo not given),2.6,-2.1,1.2,3.7,74.9*
COc1cc(NC(=O)COC(=O)CNC(=O)c2ccc(C)cc2)c(C)cc1[N+](=O)[O-],0.9,10.0,-19.8,-0.3,20.4*
Cc1ncc(CN2CCC(CO)(CCOc3ccccc3)CC2)s1,3.1,11.5,-9.4,4.1,-3.2
CCN(c1ccc(OC)cc1)S(=O)(=O)c1cc(-c2cc(C)no2)ccc1C(C)C,3.9,-3.4,0.0,-2.9,-0.6
COC(=O)C1=C(C(=O)OC)[C@@H]2Nc3ccccc3[C@@]23C[C@@H](C(=O)OC)N(C(=O)CC(C)C)C3=N1,1.5,6.5,7.2,4.8,21.3*
CCCCNc1c(-c2ccc(SC(C)CC)c(OC)c2)nc2ccc(Cl)cn12 (stereo not given),-2.2,-8.0,0.3,-1.6,x
COc1ccc(S(=O)(=O)N[C@H]2C=C[C@@H](CC(=O)NCCc3ccncc3)O[C@H]2CO)cc1,0.1,-2.1,-7.4,-2.2,28.6*
Cc1cc(NC(=O)CSc2nccn2-c2cccc(F)c2)no1,-0.6,-4.1,-4.3,5.7,2.5
COc1ccccc1NC(=O)C(=O)NCC1COc2ccccc2O1 (stereo not given),-1.0,-22.9*,-15.5,-1.6,0.1
C[C@@H]1CN([C@H](C)CO)C(=O)c2cccc(NC(=O)C3CCOCC3)c2O[C@H]1CN(C)Cc1ccc(Oc2ccccc2)cc1,-3.1,-2.8,13.6,0.4,4.1
COc1ccc(CN(C)C[C@@H]2OCCCC[C@H](C)Oc3ccc(NC(=O)Nc4ccc5c(c4)OCO5)cc3C(=O)N([C@H](C)CO)C[C@@H]2C)cc1,3.8,-22.5,2.7,-1.6,3.5
C=CCNC(=O)CC1C(=O)NCCN1Cc1c(F)cccc1Cl (stereo not given),-0.7,3.2,-6.9,5.3,31.5*
COc1ccccc1-c1nc(SCC(=O)Nc2ccccc2)n[nH]1,0.3,-8.4,-14.1,-1.0,-2.1
Nc1ccccc1C#Cc1ccc([N+](=O)[O-])cc1,x,11.4,-3.7,-0.3,-0.5
COc1ccc(C2=NN(CCC(=O)NC3CCC(C)CC3)C(=O)CC2)cc1 (stereo not given),2.0,-5.0,88.4*,-1.8,-1.0
CC(C)NC(=O)N(C)C[C@H]1OCCCC[C@@H](C)Oc2ccc(N(C)C)cc2C(=O)N([C@@H](C)CO)C[C@@H]1C,-1.1,-2.1,3.4,-0.2,-0.6
COc1ccc(CCC(=O)N2CCN(S(=O)(=O)c3ccc(OC(F)(F)F)cc3)CC2)cc1,15.7*,-2.6,0.1,0.4,-3.1

# Compound activity from PubChem.
